Experimental data from ChEMBL document CHEMBL5705886, “GSK1070916, a potent Aurora B/C kinase inhibitor with broad antitumor activity in tissue culture cells and human tumor xenograft models” (Mol Cancer Ther, 2009).
Calls of active or inactive are those of the source. No cut-off for these calls is given here.

Tests used:
HCT-116 = experiment: Antiproliferative activity against human HCT-116 cells assessed as inhibition of cell viability measured for 6 to 7 days by cell titer glo assay; format: functional, cell-based
In short: (§1)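 Tumor lines plated in recommended growth media, overnight at 37°C, 5% CO2, then given serial dilutions; a T=0 plate read with CellTiter-Glo at dosing. After 6–7 d of exposure, viability read by CellTiter-Glo luminescence. No-cell wells subtracted, data expressed as % of DMSO control.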

COLO 201 = experiment: Antiproliferative activity against human COLO201 cells assessed as inhibition of cell viability measured for 6 to 7 days by cell titer glo assay; format: functional, cell-based; in short: as §1
[1] = Antiproliferative activity against human Kasumi-2 cells assessed as inhibition of cell viability measured for 6 to 7 days by cell titer glo assay; format: functional, cell-based
In short: (§2)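 Cells seeded in recommended growth medium, incubated overnight at 37°C in 5% CO2, then exposed to serial dilutions of inhibitor for 6–7 d. A parallel plate was read with CellTiter-Glo at compound addition as a T=0 value. The luminescent viability readout had no-cell background subtracted and was expressed as % of DMSO control.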

SEM cells = experiment: Antiproliferative activity against human SEM cells assessed as inhibition of cell viability measured for 6 to 7 days by cell titer glo assay; format: functional, cell-based
In short: (§3)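 Cells seeded in recommended growth medium, held overnight at 37°C in 5% CO2, then exposed to serial dilutions of inhibitor for 6–7 d. A time-zero plate was read with CellTiter-Glo at dosing. Luminescent viability read at the end. No-cell wells subtracted as background, data expressed as percent of DMSO control.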

[2] = Antiproliferative activity against human BC-2 cells assessed as inhibition of cell viability measured for 6 to 7 days by cell titer glo assay; format: functional, cell-based; in short: as §1
COLO 205 = experiment: Induction of apoptosis in human COLO 205 cells assessed as PARP cleavage at 10 nmol/L incubated for 24 hrs by Western blot analysis; format: functional, cell-based
[3] = Antiproliferative activity against human CML-T1 cells assessed as inhibition of cell viability measured for 6 to 7 days by cell titer glo assay; format: functional, cell-based; in short: as §1
Daudi = experiment: Antiproliferative activity against human Daudi cells assessed as inhibition of cell viability measured for 6 to 7 days by cell titer glo assay; format: functional, cell-based; in short: as §1
[4] = Antiproliferative activity against human OCI-M1 cells assessed as inhibition of cell viability measured for 6 to 7 days by cell titer glo assay; format: functional, cell-based; in short: as §3
[5] = Antiproliferative activity against human 1A2 cells assessed as inhibition of cell viability measured for 6 to 7 days by cell titer glo assay; format: functional, cell-based; in short: as §1
NAMALVA = experiment: Antiproliferative activity against human NAMALWA cells assessed as inhibition of cell viability measured for 6 to 7 days by cell titer glo assay; format: functional, cell-based; in short: as §2
[6] = Antiproliferative activity against human CEM/C1 cells assessed as inhibition of cell viability measured for 6 to 7 days by cell titer glo assay; format: functional, cell-based; in short: as §1
KCL-22 = experiment: Antiproliferative activity against human KCL-22 cells assessed as inhibition of cell viability measured for 6 to 7 days by cell titer glo assay; format: functional, cell-based; in short: as §2
NCI-H157 = experiment: Antiproliferative activity against human NCI-H157 cells assessed as inhibition of cell viability measured for 6 to 7 days by cell titer glo assay; format: functional, cell-based; in short: as §2
OVCAR-8 = experiment: Antiproliferative activity against human OVCAR-8 cells assessed as inhibition of cell viability measured for 6 to 7 days by cell titer glo assay; format: functional, cell-based; in short: as §3
Pfeiffer = experiment: Antiproliferative activity against human Pfeiffer cells assessed as inhibition of cell viability measured for 6 to 7 days by cell titer glo assay; format: functional, cell-based; in short: as §3
NCI-H630 = experiment: Antiproliferative activity against human NCI-H630 cells assessed as inhibition of cell viability measured for 6 to 7 days by cell titer glo assay; format: functional, cell-based; in short: as §3
[7] = Toxicity in SCID nude mouse xenografted with human SW620 cells assessed as drug tolerance at 25 to 100 mg/kg, ip administered once daily for 5 consecutive days with 2 days off scheduled for 3 cycles measured upto 60 days; format: organism-based, SW-620; conditions: in vivo, 1440 h, dose 25-100 mg/kg, time < 60 day
[8] = Antiproliferative activity against human Tanoue cells assessed as inhibition of cell viability measured for 6 to 7 days by cell titer glo assay; format: functional, cell-based; in short: as §3
[9] = Toxicity in SCID nude mouse xenografted with human HL-60 cells assessed as drug tolerance at 100 mg/kg, ip administered once daily for 5 consecutive days with 2 days off scheduled for 2 cycles measured upto 60 days; conditions: in vivo, 1440 h
NOMO-1 = experiment: Antiproliferative activity against human NOMO-1 cells assessed as inhibition of cell viability measured for 6 to 7 days by cell titer glo assay; format: functional, cell-based; in short: as §3
SW-620 = experiment: Antiproliferative activity against human SW620 cells assessed as inhibition of cell viability measured for 6 to 7 days by cell titer glo assay; format: functional, cell-based; in short: as §3
EM-2 = experiment: Antiproliferative activity against human EM-2 cells assessed as inhibition of cell viability measured for 6 to 7 days by cell titer glo assay; format: functional, cell-based; in short: as §1
[10] = Toxicity in SCID nude mouse xenografted with human K562 cells assessed as drug tolerance at 100 mg/kg, ip administered once daily for 5 consecutive days with 2 days off scheduled for 3 cycles measured upto 60 days; format: organism-based; conditions: in vivo, 1440 h, time < 60 day
[11] = Toxicity in SCID nude mouse xenografted with human COLO 205 cells assessed as body weight loss at 25 to 100 mg/kg, ip administered once daily for 5 consecutive days with 2 days off scheduled for 2 cycles measured upto 60 days relative to control; format: organism-based; conditions: in vivo, 1440 h, dose 25-100 mg/kg, time < 60 day
GDM-1 = experiment: Antiproliferative activity against human GDM-1 cells assessed as inhibition of cell viability measured for 6 to 7 days by cell titer glo assay; format: functional, cell-based; in short: as §1
RCK8 = experiment: Antiproliferative activity against human RCK8 cells assessed as inhibition of cell viability measured for 6 to 7 days by cell titer glo assay; format: functional, cell-based; in short: as §3
THP-1 = experiment: Antiproliferative activity against human THP-1 cells assessed as inhibition of cell viability measured for 6 to 7 days by cell titer glo assay; format: functional, cell-based; in short: as §3
HEC-1B cell line = experiment: Antiproliferative activity against human HEC-1B cell line assessed as inhibition of cell viability measured for 6 to 7 days by cell titer glo assay; format: functional, cell-based; in short: as §1
[12] = Antiproliferative activity against human MV-522 cells assessed as inhibition of cell viability measured for 6 to 7 days by cell titer glo assay; format: functional, cell-based; conditions: MV522; in short: as §2
MV-4-11 (human) = experiment: Antitumor activity in human MV-4-11 cells xenografted in NOD-SCID mouse assessed as median survival time at 20 mg/kg, ip administered once daily for 5 consecutive days with 2 days off scheduled for 3 cycles measured upto 120 days; conditions: time <= 120 day
NCI-H1299 = experiment: Antiproliferative activity against human NCI-H1299 cells assessed as inhibition of cell viability measured for 6 to 7 days by cell titer glo assay; format: functional, cell-based; in short: as §2
MOLT-3 = experiment: Antiproliferative activity against human MOLT-3 cells assessed as inhibition of cell viability measured for 6 to 7 days by cell titer glo assay; format: functional, cell-based; in short: as §2
[13] = Toxicity in SCID nude mouse xenografted with human A549 cells assessed as body weight loss at 25 to 100 mg/kg, ip administered once daily for 5 consecutive days with 2 days off scheduled for 3 cycles measured upto 60 days relative to control; format: organism-based; conditions: in vivo, 1440 h, dose 25-100 mg/kg, time < 60 day
RPMI-8226 = experiment: Antiproliferative activity against human RPMI-8226 cells assessed as inhibition of cell viability measured for 6 to 7 days by cell titer glo assay; format: functional, cell-based; in short: as §3

## CCn1cc(-c2ccnc3[nH]c(-c4cccc(CN(C)C)c4)cc23)c(-c2ccc(NC(=O)N(C)C)cc2)n1 [GSK-1070916]
HCT-116
  EC50: 8 nM
COLO 201
  EC50: 2 nM
[1]
  EC50: 6 nM
SEM cells
  EC50: 3 nM
[2]
  EC50: 75 nM
COLO 205
  Activity: Active
[3]
  EC50: 3 nM
Daudi
  EC50: 5 nM
[4]
  EC50: 20 nM
[5]
  EC50: 9 nM
NAMALVA
  EC50: 6 nM
[6]
  EC50: 6 nM
KCL-22
  EC50: 5 nM
NCI-H157
  EC50: 8 nM
OVCAR-8
  EC50: 30 nM
Pfeiffer
  EC50: 4 nM
NCI-H630
  EC50: 127 nM
[7]
  Activity: Non-Toxic
[8]
  EC50: 1480 nM
[9]
  Activity: Toxic
NOMO-1
  EC50: 2 nM
SW-620
  EC50: 8 nM
EM-2
  EC50: 4 nM
[10]
  Activity: Toxic
[11]
  Activity: < 15%
GDM-1
  EC50: 21 nM
RCK8
  EC50: 38 nM
THP-1
  EC50: 5 nM
HEC-1B cell line
  EC50: 4 nM
[12]
  EC50: 13 nM
MV-4-11 (human)
  MST: 103 days
NCI-H1299
  EC50: 23 nM
MOLT-3
  EC50: 5 nM
[13]
  Activity: < 15%
RPMI-8226
  EC50: 11 nM
